Assay results as given in PubChem BioAssay.
Active and inactive are the calls of the source.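 Rule for the calls, unless noted: active = fluorescence slope higher than the sample average by over 3 SD (cut at about -0.22 in these data, passing the limit was not always enough); inactive = the rest.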

Key:
[1] = inhibitors of TNFa-induced NFkB p65 translocation, primary screen, imaging, HUVEC, MLSMR starter and 10KST1 sets (AID 438;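 active = inhibition above 20% together with a positive visual image hit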;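 note: compound added about 3h40 before a 20 min TNFalpha stimulation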;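 for inhibition: signal is the nuclear over cytoplasmic p65 intensity ratio per well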); details: HUVEC TNFa-induced p65 nuclear translocation; cell count: measured here: nuclei count (cytotoxicity indicator), at 2.08 µM; inhibition: at 2 µM, stronger effect = higher value, 0% TNFa-plus-vehicle, 100% no-TNFa wells
[2] = reduction of polyQ htt aggregates in cells – imaging, exon1htt(103Q)mCFP cells, high-content imaging, primary screen (AID 483;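 active = visual image review flags a hit and inhibition of aggregation exceeds 20%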;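 note: compound exposure lasted 3 days before fixation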;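 for nuclei count: percent of the per-plate median nuclei count of sample wells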); details: exon1htt(103Q)mCFP cell line, aggregate imaging, at 2 µM; inhibition of aggregation: stronger effect = higher value; nuclei count: measured here: cell count, toxicity
[3] = endothelial E-selectin expression blockers – imaging, HUVEC, immunofluorescence, MLSMR starter and 10KST1 sets, primary screen (AID 487;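 active = visually confirmed hit in the image check and inhibition above 20%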;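 for inhibition: signal is fraction of cell area covered by stained E-selectin grains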;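 for nuclei count: 100% = median nuclei count of all wells on the same plate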); details: HUVEC TNFalpha-induced E-selectin immunofluorescence imaging, at 2 µM; inhibition: stronger effect = higher value; nuclei count: measured here: cell number, toxicity
[4] = biological target: Voltage-gated potassium channel subunit beta-2 (Rattus norvegicus) (UniProt P62483); test: inhibitors of rat Kvbeta2 reductase activity – biochemical, NADPH fluorescence, primary screen (AID 622); details: recombinant KvBeta, 4-cyanobenzaldehyde reduction, at 10 µM, stronger effect = higher value;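 note: slope of raw intensity against log time taken from 70 to 1610 s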
[5] = biological target: Voltage-gated potassium channel subunit beta-2 (Rattus norvegicus) (UniProt P62483); test: enhancers of rat Kvbeta2 NADPH turnover – biochemical, NADPH fluorescence, primary screen (AID 623;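 active = NADPH fluorescence slope more negative than the mean of all samples by about 3 SD, 99.7% confidence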;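 note: fluorescence intensity change per second fitted from 20 to 320 s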); details: Recombinant KvBeta, NADPH fluorescence decrease slope, 10 min; at 10 µM; stronger effect = lower value
[6] = biological target: Muscarinic acetylcholine receptor M4 (Homo sapiens) (UniProt P08173); test: M4-linked GIRK flux change, two-sided – cell-based, HEK293 M4/GIRK, thallium flux, BTC-AM, M4 allosteric agonist project, primary screen (AID 625;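 active = fluorescence slope after compound addition differing from the mean of all tested samples at 99.7% confidence, mostly higher but some lower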;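 note: thallium influx through GIRK channels coupled to M4 in HEK293 cells with BTC-AM dye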); details: at 10 µM, actives lie on both sides
In short: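 Material – HEK293 cells with M4 receptor and GIRK channels · Buffer or medium – pH 7.3 thallium assay buffer · Doses – one dose, 10 µM final · Timing – cells overnight at 37 °C, BTC-AM loading 1 h, reads 2 min total · Measured by – kinetic fluorescence with BTC-AM dye · Controls – carbachol and DMSO controls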

[7] = blockers of RIG-like receptor reporter activation – cell-based, Sendai virus stimulus, luciferase, 10K MLSCN set, TLR/RLR signaling modifier project, primary screen (AID 602276;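 active = inhibition at or above 50% at 10 µM; inactive = inhibition below 50%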;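 note: firefly luciferase from ISG56 promoter only with Renilla not read in this screen; 0% = Sendai virus plus DMSO and 100% = medium plus DMSO without virus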); details: HEK293 RL24 IRF3 luciferase reporter, at 10 µM, stronger effect = higher value
[8] = TLR3 IRF3 reporter activation blockers – cell-based, poly I:C stimulus, luciferase, 10K MLSCN set, primary screen (AID 602277;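 active = inhibition of the reporter signal at or above 50%; inactive = inhibition below 50%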); details: HEK293-TLR3 RL24 IRF3 luciferase reporter, at 10 µM, stronger effect = higher value

Muscarinic acetylcholine receptor M4 (Homo sapiens), sequence (P08173 whole entry, looked up): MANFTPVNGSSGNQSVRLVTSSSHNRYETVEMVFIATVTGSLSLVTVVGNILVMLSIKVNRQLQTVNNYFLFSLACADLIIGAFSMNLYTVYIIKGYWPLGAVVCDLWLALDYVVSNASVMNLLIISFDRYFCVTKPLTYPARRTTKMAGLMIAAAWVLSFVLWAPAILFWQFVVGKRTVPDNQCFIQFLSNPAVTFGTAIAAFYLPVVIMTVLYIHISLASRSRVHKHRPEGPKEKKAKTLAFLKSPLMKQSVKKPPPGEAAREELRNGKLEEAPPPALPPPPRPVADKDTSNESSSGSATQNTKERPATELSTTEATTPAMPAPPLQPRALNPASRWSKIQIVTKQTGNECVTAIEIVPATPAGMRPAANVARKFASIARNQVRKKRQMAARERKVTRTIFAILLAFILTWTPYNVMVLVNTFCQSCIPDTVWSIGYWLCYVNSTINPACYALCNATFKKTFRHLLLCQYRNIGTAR
Voltage-gated potassium channel subunit beta-2 (Rattus norvegicus), sequence (P62483 whole entry, looked up): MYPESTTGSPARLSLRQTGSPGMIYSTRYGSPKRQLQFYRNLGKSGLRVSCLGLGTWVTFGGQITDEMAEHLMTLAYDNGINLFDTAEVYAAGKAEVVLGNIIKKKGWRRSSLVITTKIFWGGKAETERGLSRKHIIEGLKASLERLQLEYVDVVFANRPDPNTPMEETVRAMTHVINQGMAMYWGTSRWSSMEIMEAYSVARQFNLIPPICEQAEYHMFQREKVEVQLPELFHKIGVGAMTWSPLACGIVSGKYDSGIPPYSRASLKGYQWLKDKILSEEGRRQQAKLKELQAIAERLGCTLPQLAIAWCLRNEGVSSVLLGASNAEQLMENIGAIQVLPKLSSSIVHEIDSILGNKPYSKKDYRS

| SMILES | cell count [1] | inhibition [1] | inhibition of aggregation [2] | nuclei count [2] [%] | inhibition [3] | nuclei count [3] [%] | fluorescence slope [4] | NADPH fluorescence slope [5] | fluorescence slope [6] | inhibition [7] | inhibition [8] |
| --- | --- | --- | --- | --- | --- | --- | --- | --- | --- | --- | --- |
| Cc1cc(NC(=O)CS(=O)(=O)c2cn(Cc3cccc(F)c3)c3ccccc23)no1 | 815 | -6.6% (inactive) | 6.9% (inactive) | 116 | -94.1% (inactive) | 107 | -0.262 (inactive) | -2.4e-05 (inactive) | 0.00574 (inactive) | 11.5% (inactive) | 0.399% (inactive) |
| COc1ccc(OC)c(NC(=O)CCN2CCN(c3ccccc3F)CC2)c1 | 529 | 10.1% (inactive) | 10.6% (inactive) | 81.2 | -63.8% (inactive) | 101 | -0.54 (inactive) | -3.3e-05 (inactive) | 0.00417 (inactive) | 1.17% (inactive) | 0.616% (inactive) |
| COCCN1C(=O)c2oc3c(C)cc(C)cc3c(=O)c2C1c1cccc(O)c1 (stereo not drawn) | 561 | -25% (inactive) | 6.4% (inactive) | 95.1 | -66% (inactive) | 120 | -0.545 (inactive) | -5.1e-05 (inactive) | 0.00558 (inactive) | 8.51% (inactive) | -1.3% (inactive) |
| Cc1cccc(C)c1OCc1nnc2c3cnn(C)c3ncn12 | 456 | 8.1% (inactive) | -5.7% (inactive) | 97.5 | -299% (inactive) | 125 | -0.533 (inactive) | -0.000169 (inactive) | 0.0037 (inactive) | -9.31% (inactive) | -26.9% (inactive) |
| CCOCCCNC(=O)c1c[nH]c2ccc(S(=O)(=O)Nc3cccc(OC)c3)cc2c1=O | 337 | -3.1% (inactive) | -12.3% (inactive) | 99.2 | -85.4% (inactive) | 105 | -0.599 (inactive) | -3.6e-05 (inactive) | 0.00605 (inactive) | 0.375% (inactive) | 0.559% (inactive) |
| O=C(Cc1ccccc1)Nc1nnc(-c2cccs2)s1 | 373 | -5.4% (inactive) | -3.5% (inactive) | 115 | -11.8% (inactive) | 130 | -0.521 (inactive) | -1.2e-05 (inactive) | 0.00894 (inactive) | 7.41% (inactive) | -69.9% (inactive) |
| Cc1nnc2sc(-c3cccc(NC(=O)c4cccnc4)c3)nn12 | 295 | -6% (inactive) | 5% (inactive) | 89.2 | -54% (inactive) | 108 | -0.346 (inactive) | 1.1e-05 (inactive) | 0.006 (inactive) | -21% (inactive) | -15.6% (inactive) |
| c1ccc(-n2nnnc2OCCOc2nnnn2-c2ccccc2)cc1 | 172 | -10.5% (inactive) | 11.5% (inactive) | 102 | -5.3% (inactive) | 83.1 | -0.562 (inactive) | -6.2e-05 (inactive) | 0.00376 (inactive) | 14.3% (inactive) | 23.8% (inactive) |
| Cc1nc2ccc(NC(=O)N3CCSCC3)cc2s1 | 710 | -0.4% (inactive) | -7.6% (inactive) | 111 | -93.4% (inactive) | 96.5 | -0.535 (inactive) | 5e-05 (inactive) | 0.00638 (inactive) | -33.4% (inactive) | -42.8% (inactive) |
| COc1ccc(NC(=O)N2CCC(O)(c3cccnc3)CC2)c(OC)c1 | 643 | -6.3% (inactive) | 13% (inactive) | 88.6 | -161% (inactive) | 145 | -0.558 (inactive) | -3.4e-05 (inactive) | 0.00818 (inactive) | 10.9% (inactive) | 12.7% (inactive) |
| COc1ccc(CC(=O)OCC(=O)NC(=O)NC2CCCCC2)cc1 | 505 | -13.7% (inactive) | -0.9% (inactive) | 80.9 | -5.5% (inactive) | 121 | -0.509 (inactive) | 4.4e-05 (inactive) | 0.00502 (inactive) | 9.64% (inactive) | 15.4% (inactive) |
| Cn1c(=O)c2c(nc(SCCCO)n2Cc2ccccc2Cl)n(C)c1=O | 531 | 7.2% (inactive) | -0.4% (inactive) | 96 | 41% (inactive) | 92.6 | -0.424 (inactive) | 3e-05 (inactive) | 0.00759 (inactive) | 7.16% (inactive) | 22.9% (inactive) |
| COc1ccc(C(NC(=O)c2ccco2)c2ccc(OC)c(OC)c2)cc1 (stereo not drawn) | 373 | 27.4% (active) | -4.2% (inactive) | 104 | -24.8% (inactive) | 114 | -0.326 (inactive) | -6.7e-05 (inactive) | 0.00496 (inactive) | 6.11% (inactive) | 18.1% (inactive) |
| CC(=O)Nc1ccc(Cl)cc1C(=O)O | 236 | 1.3% (inactive) | -13.3% (inactive) | 74.7 | 35.3% (inactive) | 74.6 | -0.519 (inactive) | 8e-06 (inactive) | 0.00503 (inactive) | 20.8% (inactive) | 16.7% (inactive) |
| COCCCNC(=O)C(Cc1ccccc1)NS(=O)(=O)c1ccc2c(c1)c(=O)n(C)c(=O)n2C (stereo not drawn) | 561 | -2.5% (inactive) | 42.3% (active) | 94.5 | -10.2% (inactive) | 117 | -0.468 (inactive) | -8e-06 (inactive) | 0.00611 (inactive) | -1.6% (inactive) | 19.2% (inactive) |
| CCC(=O)OC1(C#CCOc2ccc(OC)cc2)CCN(C)CC1 | 393 | -6.5% (inactive) | -20.2% (inactive) | 113 | -43.3% (inactive) | 142 | -0.61 (inactive) | -2.5e-05 (inactive) | 0.00292 (inactive) | 17.8% (inactive) | 16% (inactive) |
| CCOc1ccccc1-c1nc(-c2ccc(NC(=O)Cc3ccccc3OC)cc2)no1 | 484 | -5% (inactive) | -2.4% (inactive) | 87.4 | -54.6% (inactive) | 111 | -0.527 (inactive) | -3.1e-05 (inactive) | 0.0078 (inactive) | -18.2% (inactive) | -34.8% (inactive) |
| Cc1[nH]c(=O)[nH]c(=O)c1S(=O)(=O)N1c2ccc(F)cc2CCC1C (stereo not drawn) | 307 | -3.4% (inactive) | -5% (inactive) | 112 | -175% (inactive) | 96.2 | -0.461 (inactive) | -3.2e-05 (inactive) | 0.00639 (inactive) | 9.62% (inactive) | 21.9% (inactive) |
| O=C(NC(C(=O)c1ccccc1)n1ccc(=O)[nH]c1=O)c1ccccc1 (stereo not drawn) | 596 | -5.6% (inactive) | -13% (inactive) | 104 | -6.1% (inactive) | 104 | -0.449 (inactive) | -9.3e-05 (inactive) | 0.00666 (inactive) | 6.2% (inactive) | 12% (inactive) |
| CC1(C)NC(=O)N(CC(O)CN(Cc2ccccc2)Cc2ccccc2)C1=O (stereo not drawn) | 606 | 9.2% (inactive) | 14% (inactive) | 84.4 | -13% (inactive) | 113 | -0.299 (inactive) | -4e-05 (inactive) | 0.00564 (inactive) | 9.57% (inactive) | 21.2% (inactive) |
| COc1ccc(C(=O)OC(COc2ccccc2)Cn2ccnc2)cc1 (stereo not drawn) | 348 | -7.4% (inactive) | -15.3% (inactive) | 98 | 13.4% (inactive) | 118 | -0.291 (inactive) | 6.7e-06 (inactive) | 0.00691 (inactive) | -15.3% (inactive) | -24.8% (inactive) |
| c1ccc(-c2noc(-c3cccnc3)n2)nc1 | 359 | -2.1% (inactive) | 0.3% (inactive) | 102 | -85.3% (inactive) | 96.9 | -0.575 (inactive) | -4.4e-05 (inactive) | 0.00712 (inactive) | 0.927% (inactive) | -38.1% (inactive) |
| Cc1ccc(-n2c3c(cc(C(=O)O)c2=O)C(=O)CC(C)(C)C3)cc1 | 418 | 2.8% (inactive) | 6.9% (inactive) | 109 | 3.1% (inactive) | 110 | -0.377 (inactive) | 4.6e-05 (inactive) | 0.00507 (inactive) | 17% (inactive) | 24.4% (inactive) |
| O=C(CSc1nc(C2CCCCC2)n(-c2ccccc2)n1)NCCN1C(=O)CSC1=O | 382 | -5.9% (inactive) | 8% (inactive) | 112 | -13.3% (inactive) | 140 | -0.572 (inactive) | -4.9e-05 (inactive) | 0.00728 (inactive) | 15.1% (inactive) | 23.3% (inactive) |
| COc1nc(OC)nc(N2CCC(NC(=O)C(Cc3ccc(C(C)C)cc3)NC(C)=O)CC2)n1 (stereo not drawn) | 800 | -5.5% (inactive) | -37.6% (inactive) | 119 | -10.4% (inactive) | 130 | -0.486 (inactive) | -4.2e-05 (inactive) | 0.00515 (inactive) | 12.2% (inactive) | 11.8% (inactive) |
| CC(=O)Nc1ccc(NC(=O)c2ccccc2N(C)S(C)(=O)=O)cc1 | 408 | 0.5% (inactive) | -2.3% (inactive) | 111 | -46.3% (inactive) | 94.4 | -0.462 (inactive) | -5.4e-05 (inactive) | 0.00563 (inactive) | 11.7% (inactive) | 10.8% (inactive) |
| CCC(=O)N1CCc2cc(S(=O)(=O)CCC(=O)Nc3c(C)n(C)n(-c4ccccc4)c3=O)ccc21 | 598 | 7.7% (inactive) | -10.8% (inactive) | 116 | -110% (inactive) | 121 | -0.434 (inactive) | 0.000106 (inactive) | 0.00486 (inactive) | 2.43% (inactive) | 13.1% (inactive) |
| Cc1cccn2c(=O)c3cc(C#N)c(=NC(=O)c4cccnc4)n(CC4CCCO4)c3nc12 (stereo not drawn) | 852 | -2.8% (inactive) | -7.5% (inactive) | 105 | -74.7% (inactive) | 107 | -0.0377 (active) | -8.2e-07 (inactive) | 0.0039 (inactive) | -14.2% (inactive) | -0.613% (inactive) |
